High-throughput results (PubChem BioAssay)
Rows were chosen to be rich in hits. Some 2.9% of all compounds tested hit in one or more screens of this group.
SUMO Mot1 rescue: SUMOylation pathway inhibition by Mot1-301 growth rescue; S. cerevisiae Mot1-301 growth rescue, ATP luminescence, 38.5C; percent above DMSO median, 100 means doubled; growth rescue, % at 18.8 µM; 320,000 tested, 1% active; AID 2716;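 active = every valid replicate shows activation above 250% relative to neutral control wells; inactive = the rest, any valid replicate at or below 250%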;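 also: OY570 slx delta 5 strain wells were the positive control but not used for scaling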
DNA FID counter: displaces DNA intercalator in HCV helicase counter-screen; 290,000 tested, 0.17% active; DNA fluorescent intercalator displacement, fluorescence; inhibition, % at 7.9 µM; in the data active = inhibition above about 37%;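 also: 0% = vehicle and 100% = reference compound; higher means more ethidium bromide displaced from hairpin DNA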
SUMO HTRF inh: blocks human SUMOylation mediated by UBC9; AID 2006; inhibition, % at 35 µM; 290,000 tested, 0.36% active; P63279; HTRF SUMOylation assay, SAE1/SAE2 + UBC9, in vitro; in the data active = inhibition above about 50%, passing the limit was not always enough
Target sequence (P63279 whole entry, looked up): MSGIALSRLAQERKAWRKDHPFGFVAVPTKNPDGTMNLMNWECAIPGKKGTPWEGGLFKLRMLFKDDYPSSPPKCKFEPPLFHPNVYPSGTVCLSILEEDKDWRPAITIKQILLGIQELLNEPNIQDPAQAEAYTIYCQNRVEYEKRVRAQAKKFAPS
NALP1 inh: NALP1 inhibition; AID 2071; inhibition, % at 10 µM; 280,000 tested, 0.61% active; S. cerevisiae NALP1/ASC/caspase-1 growth, X-gal OD620, 72 h; in the data active = inhibition mostly above about 24%, no sharp cut-off; inactive = mostly below about 32%
VIM-2 inh: inhibitors of Pseudomonas aeruginosa VIM-2 metallo-beta-lactamase | purified VIM-2, nitrocefin hydrolysis, epi-absorbance fluorescence | inhibition, % at 5.6 µM | 290,000 tested, 0.89% active;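 active = inhibition above the mean of all tested compounds plus 3 SD, cutoff set per screening run, cut at about 7.5% in these data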;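 also: red hydrolysis product quenches plate fluorescence so inhibitors raise well fluorescence; 0% = enzyme with DMSO and 100% = DMSO without enzyme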
IMP-1 inh: inhibitors of Pseudomonas aeruginosa IMP-1 metallo-beta-lactamase; inhibition, % at 5.6 µM; AID 1556; 290,000 tested, 0.45% active; purified IMP-1, nitrocefin hydrolysis, epi-absorbance fluorescence;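 active = inhibition above the mean plus 3 SD of all compounds in the same screening run, cut at about 4.5% in these data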;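 also: 0% = IMP-1 with DMSO and 100% = DMSO wells lacking enzyme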
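Test system: recombinant IMP-1 enzyme, purified / Medium: HEPES buffer pH 7.1 with ZnSO4 and Brij 35 / Doses: single dose, 5.6 µM / Times: 25 °C, 15 min preincubation, 25 min reaction / Detection: Epi-absorbance via hydrolysed-nitrocefin quenching of white-plate fluorescence, 480/530 nm, EDTA stop / Evaluation: percent inhibition from optical density relative to buffer-blank wells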
* marks the source's active call; other numbers are inactive results; . = not tested or not shown.

SMILES	SUMO Mot1 rescue	DNA FID counter	SUMO HTRF inh	NALP1 inh	VIM-2 inh	IMP-1 inh
Cc1cc(Br)ccc1NC(=O)CN1C(=S)NC(C)(C)CC1C (stereo not drawn)	2.4	-5.5	9.4	29.3*	-1.8	-2.0
O=C(CSC1CC(=O)N(CCc2ccccc2)C1=O)Nc1cccc(Cl)c1 (stereo not drawn)	314.1*	-8.5	13.0	33.0	-2.1	-2.0
COc1ccc2c(c1OC)C(=O)O[C@@H]2[C@H]1c2c(cc3c(c2OC)OCO3)CCN1C	749.9*	-8.4	-12.5	29.4	-1.1	-1.9
CCNc1nc(NCC)nc(OCCOC(C)=O)n1	111.8	-3.4	13.6	-133.7	1.9	4.9*
Cc1ccc(-c2cc(C(F)(F)F)n3nc(C(=O)N4CCN5CCCC5C4)cc3n2)cc1 (stereo not drawn)	-7.1	-4.1	20.6	17.9	10.2*	-0.4
COc1ccc(/C(=C/Nc2cccc(Br)c2)C(C)=O)cc1OC	-9.9	-17.0	15.6	-22.6	9.9*	-3.0
C#CCOCCOCCOCCNc1nc(N2CCN(C(=O)[C@H](CCCCN)n3cc([C@@H](N)CO)nn3)CC2)nc(N2CCN(C(=O)[C@H](Cc3ccc(O)cc3)n3cc([C@@H](N)CC(C)C)nn3)CC2)n1	20.4	54.1*	-10.3	0.7	-1.6	-2.0
COc1ccc(Cc2nc3ccc(C(=O)NCc4cc(C)no4)cc3o2)cc1OC	-6.7	-37.7	9.9	-3.3	-2.0	-2.0
O=C(Nc1ncc(C(F)(F)F)cc1Cl)C1COc2ccccc2O1 (stereo not drawn)	-1.4	-6.7	-5.0	40.5*	-4.4	-2.9
CC1C/C(=C/c2ccco2)C(=O)/C(=C/c2ccco2)C1 (stereo not drawn)	-8.6	-23.9	43.1	25.9	-0.8	0.5
O=[N+]([O-])c1ccccc1/C=N\Nc1nccs1	-2.2	2.3	5.9	15.4	-2.7	-3.7
O=C(CCN1C(=O)/C(=C\c2ccco2)SC1=S)Nc1ccc(C(=O)O)c(O)c1	-20.9	5.0	.	4.3	-1.1	8.0*
CCCCN1C(=O)Cc2c1nc(N)c1c(N)nc(N(CCC)CCC)c(C#N)c21	13.4	-6.2	93.7*	1.4	-1.6	-1.8
Cc1ccc(NC(=S)Nc2cccc3cnccc23)c(C)c1	2.5	3.5	97.4*	-12.2	-2.3	-2.6
CCCCOC(=O)CCc1c(C)n[nH]c1C	-6.8	-5.3	5.5	-2.5	-0.7	-1.3
Cc1nnsc1C(=O)Nc1ccc(S(=O)(=O)N2CCC(C)CC2)cc1	86.3	-7.9	-14.5	29.9	-3.5	0.3
CCC(C)(C(=O)Nc1c(C)cccc1C)N(C)C(=O)c1ccc2ccccc2n1 (stereo not drawn)	13.2	-14.3	19.0	-19.5	-3.2	-1.8
O=C(O)C[C@]1(C(=O)Nc2ccc(F)cc2)CC(/C=C/c2ccccc2)=NO1	-16.0	-25.0	10.2	-63.6	-2.2	-2.6
COc1ccc2[nH]c(=O)c(CN(C(=O)c3ccco3)C3CCCCC3)cc2c1	5.3	-29.4	6.9	26.1*	-2.3	-1.8
CC(=O)OCC(=O)Nc1ccccc1OC(F)F	3.1	0.7	1.3	12.8	-1.9	-2.1
COC(=O)CCN1CCC(c2cc(-c3cccc(C(F)(F)F)c3)n[nH]2)CC1	319.6*	-0.4	20.5	32.2	4.0	-0.3
C/C(=N\NC(=O)CNC(=O)c1ccccc1F)c1ccco1	-10.1	-1.9	-3.0	0.3	-4.0	-3.3
COc1ccc(-c2cc(C(=O)OCC(=O)c3c(N)n(C)c(=O)n(C)c3=O)c3ccccc3n2)cc1	.	19.7	6.5	-8.5	-1.6	-1.8
CCN1C(=O)c2cccc3c(S(=O)(=O)Nc4ccc(O)c(C(=O)O)c4)ccc1c23	-9.6	-32.9	-0.1	1.6	8.2*	-3.4
O=C(CSc1c(Cl)cccc1Cl)NC1CCCc2ccccc21 (stereo not drawn)	349.2*	-11.1	5.4	35.8	1.2	8.0*
SMILES	SUMO Mot1 rescue	DNA FID counter	SUMO HTRF inh	NALP1 inh	VIM-2 inh	IMP-1 inh
COc1cc(NC(=O)Cc2ccc(Cl)cc2)ccc1NC(=O)c1ccco1	-20.0	-12.6	10.6	37.7*	-0.5	0.8
C=CCNC(=S)N/N=C(\C)c1ccccn1	-2.3	-1.4	-44.4	77.7*	-2.6	-2.5
COc1ccc2c(c1)Cc1sc(NC(=O)c3cccnc3)nc1-2	-0.6	-3.4	89.8*	6.5	-0.2	-2.3
Cc1ccc(CNC(=O)Cn2cnc3c(OCc4ccccc4)ncnc32)o1	-17.3	.	.	.	.	.
CC(NC(=O)c1cnccn1)c1ccc(S(N)(=O)=O)cc1 (stereo not drawn)	-17.4	1.5	-2.4	29.3	-0.2	-0.1
Cc1cccn2c(=O)c3cc(C(=O)NCCN4CCOCC4)c(=N)n(CCN4CCOCC4)c3nc12	142.9	19.1	13.8	3.0	10.9*	0.1
CN(C(=O)CSc1nc2ccccc2o1)C1CCS(=O)(=O)C1 (stereo not drawn)	2.8	.	.	.	.	.
CCn1c(CNC(=O)c2ccc(Cl)cc2)nnc1SCC(=O)N1CCOCC1	-4.7	-20.4	15.8	16.2	-0.5	-0.1
COc1ccc(CCN=C(N)NS(=O)(=O)c2ccc(C)c(C)c2)cc1	6.5	-24.1	5.8	3.1	-2.9	-2.7
CCC(C)(C)NC(=O)C(c1ccc(OC)cc1)N(C(=O)CCC(=O)Nc1cc(C)on1)C(C)(C)C (stereo not drawn)	-17.4	-41.8	-5.0	8.1	0.1	-4.2
Cc1ccc(C(C)C)c(OCc2nn(CC(=O)c3ccc(OC(F)F)cc3)c3[n+]2CCCCC3)c1	-22.0	36.9*	-9.3	-23.7	-4.1	-3.0
COc1ccc2[nH]cc(CCNC(=O)Cc3ccc(Cl)cc3)c2c1	-2.4	-8.8	9.8	6.1	-3.1	-1.2
C#CCOCCOCCOCCNc1nc(N2CCN(C(=O)[C@H](CCCCN)n3cc([C@@H](N)C(C)CC)nn3)CC2)nc(N2CCN(C(=O)[C@H](Cc3cc4ccccc4[nH]3)n3cc([C@@H](N)CC(C)C)nn3)CC2)n1 (stereo partly drawn)	-17.6	47.7*	-23.0	13.9	-1.8	-3.0
CC(Oc1ccc(Br)cc1)C(=O)Nc1ccc(S(=O)(=O)N(C)C2CCN(C)CC2)cc1 (stereo not drawn)	5.6	.	.	.	.	.
CCCCCCCC(=O)Nc1ccc(C(=O)N/N=C/c2cccc([N+](=O)[O-])c2)cc1	-5.3	4.3	50.2*	-10.4	-1.2	-2.8
CSc1nc2sc3c(c2c(=O)n1C)CCC3	189.8	-13.1	5.7	8.4	7.7*	2.0
Cc1cc(S(=O)(=O)Nc2cc(C)c(O)c(C)c2)c(C)s1	71.0	-2.2	-7.1	40.0*	-2.0	-2.4
CC(=O)CSc1nnc(CN2C(=O)CSc3ccc(C(F)(F)F)cc32)n1C	1.3	-13.2	1.4	18.6	-2.7	-4.9
COc1ccccc1CNc1ncnc2sccc12	-11.4	-6.4	0.0	-2.0	0.1	-4.8
COc1cc(OC)cc(C(=O)c2c(C)c(C#N)c3ccccn23)c1	.	-6.7	-6.1	13.3	7.8*	-2.0
Cn1c(=O)c2c(nc(SCC(=O)c3ccccc3F)n2C)n(C)c1=O	-9.3	-1.2	-0.3	-12.5	1.2	-1.2
COc1cccc(C(=O)Oc2ccc(N3C(=O)CCC3=O)c(C)c2)c1	6.6	-7.7	21.2	34.9*	-0.3	-1.5
CCCc1ccc(C(=O)NNc2ccc(F)cc2)cc1	288.6*	-5.2	-2.5	9.5	0.1	-1.2
CCCCc1cc(=O)oc2cc(C)cc(OCC(=O)N3C[C@H]4C[C@@H](C3)c3cccc(=O)n3C4)c12	48.3	-37.8	17.9	5.2	0.4	-1.9
O=C(Nc1cc(C(F)(F)F)ccc1N1CCOCC1)C1Cc2ccccc2CN1C(=O)c1ccco1 (stereo not drawn)	24.6	-50.2	30.4	2.0	0.1	5.6*
C=C(C)CN(CC)c1nc(N)c2c(N)nc3c(c2c1C#N)CC(=O)N3C12CC3CC(CC(C3)C1)C2	-1.1	-3.9	61.7*	-9.1	-3.9	-5.9
